Calls of active or inactive are those of the source. The rule behind the calls is not given here.
Legend:
[1] = Cytotoxicity against human TZM-bl cells at 0.1 to 6 uM after 48 hrs; format: cell-based
How it was run: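 TZM-bl cells (2×10^4 per well) grown overnight, then exposed to compound in DMSO carrier at 37°C. Viability read after 48 h with Cell Titer Blue reagent.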

[2] = test system: Human immunodeficiency virus 1; test: Inhibition of wild-type HIV 1 HXB2 LTR DNA assessed as reduction in promoter activity at 6 uM after 24 hrs by GFP reporter assay in the presence of Tat
How it was run: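 HEK 293T cells (2×10^5) transfected with pcLTR-EGFP, with Tat present. Ligand (1.5–6.0 µM) added 4 h after transfection and left overnight. Flow cytometry gated on GFP+ cells of viable morphology, 30000 events per sample; mean EGFP fluorescence read. n = 3, mean ± s.d., t-test.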

[3] = test system: Human immunodeficiency virus 1; test: Antiviral activity against Nef-deficient HIV 1 NL4-3 infected in human TZM-bl cells assessed as inhibition of viral replication at 3 to 6 uM after 48 hrs by luciferase reporter gene assay; format: functional, organism-based
How it was run: (§1)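 TZM-bl cells (HIV-1 LTR-luciferase reporter line), 2×10^4 per well, grown overnight. Ligand preincubated with medium and wild-type or Nef-defective NL4-3 virus for 4 h before infection. Virus stocks were made by transfecting HEK 293T with proviral genomes and amplified in MT2 cells. Luciferase read on lysates after 48 h at 37°C. Values relative to DMSO-only infected control, n = 3, ±SEM.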

[4] = test system: Human immunodeficiency virus 1; test: Antiviral activity against wild type HIV 1 NL4-3 infected in human TZM-bl cells assessed as inhibition of viral replication at 3 to 6 uM after 48 hrs by luciferase reporter gene assay; format: functional, organism-based; how it was run: as §1
[5] = test system: Human immunodeficiency virus 1; test: Inhibition of wild-type HIV 1 HXB2 LTR DNA assessed as reduction in promoter activity after 24 hrs by GFP reporter assay in the absence of Tat
How it was run: (§2)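 HEK 293T cells (2×10^5) transfected with LTR-EGFP plasmid, with or without Tat. Ligand (1.5–6.0 µM) added 4 h after transfection, then incubated overnight. Mean EGFP fluorescence measured by flow cytometry, 30000 events, gated on GFP+ cells with viable morphology. n = 3, mean ± s.d., Student's t-test.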

[6] = test system: Human immunodeficiency virus 1; test: Inhibition of wild-type HIV 1 HXB2 LTR DNA assessed as reduction in promoter activity after 24 hrs by GFP reporter assay in the presence of Tat; how it was run: as §2
[7] = test system: Human immunodeficiency virus 1; test: Inhibition of HIV 1 HXB2 G-tract mutant m5 LTR DNA assessed as reduction in promoter activity at 1.5 to 6 uM after 24 hrs by luciferase assay
How it was run: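 HEK 293T cells (5.5×10^4 per well) transfected with LTR-firefly luciferase vector plus HSV-TK Renilla control vector (200 ng each). Cells treated with ligand at 1.5–6.0 µM. Firefly signal normalized to Renilla and expressed relative to untreated control. n = 3, mean ± s.d., Student's t-test.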

[8] = test system: Human immunodeficiency virus 1; test: Inhibition of wild-type HIV 1 HXB2 LTR DNA assessed as reduction in promoter activity at 1.5 to 6 uM after 24 hrs by luciferase assay; design: scale not given: the % may be the effect or the level left
How it was run: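 HEK 293T cells (5.5×10^4 per well) co-transfected with LTR-driven firefly luciferase (pGL4.10Luc2/LTR) and TK-promoter Renilla luciferase (pGL4.74), 200 ng each. Treated with ligand at 1.5–6.0 µM. Firefly signal normalized to Renilla. n = 3, mean ± s.d., Student's t-test.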

[9] = test system: Human immunodeficiency virus 1; test: Binding affinity to HIV 1 HXB2 G-tract mutant m3'' FL-LTR assessed as effect on LTR G-quadruplex formation by Taq polymerase stop assay
How it was run: (§3)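 Primer extension on wild-type or mutant full-length LTR templates in 100 mM K+ with 100 nM ligand. Labelled primer (72 nM) annealed to template (36 nM) in 10 mM lithium cacodylate, pH 7.4. Ligand/KCl incubation 20 min at room temperature, then Taq Gold extension at 47°C for 30 min. Products on 12% denaturing gel, phosphorimaging of stop sites.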

[10] = test system: Human immunodeficiency virus 1; test: Binding affinity to HIV 1 HXB2 G-tract mutant m3' FL-LTR assessed as effect on LTR G-quadruplex formation by Taq polymerase stop assay; how it was run: as §3
[11] = test system: Human immunodeficiency virus 1; test: Binding affinity to HIV 1 HXB2 G-tract mutant m1 FL-LTR assessed as effect on LTR G-quadruplex formation by Taq polymerase stop assay; how it was run: as §3
[12] = test system: Human immunodeficiency virus 1; test: Binding affinity to HIV 1 HXB2 G-tract mutant m2 FL-LTR assessed as formation of LTR-2 G-quadruplex by Taq polymerase stop assay; how it was run: as §3
[13] = test system: Human immunodeficiency virus 1; test: Binding affinity to HIV 1 HXB2 G-tract mutant m6' FL-LTR assessed as formation of LTR-2 and LTR-3 G-quadruplex by Taq polymerase stop assay; how it was run: as §3
[14] = test system: Human immunodeficiency virus 1; test: Binding affinity to HIV 1 HXB2 G-tract mutant m3 FL-LTR assessed as formation of LTR-4 G-quadruplex by Taq polymerase stop assay; how it was run: as §3
[15] = test system: Human immunodeficiency virus 1; test: Binding affinity to HIV 1 HXB2 G-tract mutant m5/m4 FL-LTR assessed as formation of LTR G-quadruplex by Taq polymerase stop assay; how it was run: as §3
[16] = test system: Human immunodeficiency virus 1; test: Binding affinity to HIV 1 HXB2 G-quadruplex FL-LTR DNA assessed as blocking sites at G-tracts (4 to 2) after 20 mins by Taq polymerase stop assay
How it was run: (§4)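 Primer was 5'-32P-labelled (72 nM) and annealed to full-length LTR template (36 nM) in 10 mM lithium cacodylate, pH 7.4. Template was incubated with ligand plus 100 mM KCl for 20 min at room temperature. Extension used Taq Gold polymerase (2 U) at 47°C for 30 min. Reactions were stopped by EtOH precipitation, run on a 12% denaturing gel and read by phosphorimaging as stop sites at G-tracts.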

[17] = test system: Human immunodeficiency virus 1; test: Binding affinity to HIV 1 HXB2 G-quadruplex FL-LTR DNA assessed as blocking at G-tracts (6 and 5) after 20 mins by Taq polymerase stop assay; how it was run: as §4
[18] = test system: Human immunodeficiency virus; test: Binding affinity to HIV 1 HXB2 G-quadruplex LTR-4 DNA assessed as change in melting temperature at 16 uM after 24 hrs by circular dichroism spectropolarimeter analysis in the presence of K+
How it was run: (§5)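 Oligonucleotides at 4 µM final in 10 mM lithium cacodylate, pH 7.4, with or without 100 mM KCl. Annealed at 95 °C for 5 min, slowly cooled, measured after 24 h. Ligand added after annealing at 16 µM final. CD melting from 20–95 °C, 1 min equilibration per step. Tm taken from a van't Hoff two-state fit.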

[19] = test system: Human immunodeficiency virus 1; test: Binding affinity to HIV 1 HXB2 G-quadruplex LTR-FL DNA assessed as change in melting temperature at 16 uM after 24 hrs by circular dichroism spectropolarimeter analysis in the presence of K+; how it was run: as §5
[20] = test system: Human immunodeficiency virus 1; test: Binding affinity to HIV 1 HXB2 G-quadruplex LTR-3 DNA assessed as change in melting temperature at 16 uM after 24 hrs by circular dichroism spectropolarimeter analysis in the presence of K+; how it was run: as §5
[21] = test system: Human immunodeficiency virus 1; test: Binding affinity to HIV 1 HXB2 G-quadruplex LTR-3 DNA assessed as change in melting temperature at 16 uM after 24 hrs by circular dichroism spectropolarimeter analysis in the absence of K+; how it was run: as §5
[22] = test system: Human immunodeficiency virus 1; test: Binding affinity to HIV 1 HXB2 G-quadruplex LTR-2 DNA assessed as change in melting temperature at 16 uM after 24 hrs by circular dichroism spectropolarimeter analysis in the absence of K+; how it was run: as §5
[23] = test system: Human immunodeficiency virus 1; test: Binding affinity to HIV 1 HXB2 G-tract mutant m6 FL-LTR DNA assessed as formation of LTR-2 G-quadruplex by Taq polymerase stop assay; how it was run: as §3
[24] = test system: Human immunodeficiency virus 1; test: Binding affinity to HIV 1 HXB2 G-quadruplex LTR-2 DNA assessed as change in melting temperature at 16 uM after 24 hrs by circular dichroism spectropolarimeter analysis in the presence of K+; how it was run: as §5

SMILES	inhibition [3]	inhibition [4]	inhibition [6]	Activity [16]	Activity [17]	ΔTm [18] [°C]	ΔTm [19] [°C]	ΔTm [20] [°C]	ΔTm [21] [°C]	ΔTm [22] [°C]	ΔTm [24] [°C]	further results
CN(C)c1ccc(Nc2c3ccc(NC(=O)CCN4CCCC4)cc3nc3cc(NC(=O)CCN4CCCC4)ccc23)cc1	Active	Active	Dose-dependent effect	inactive	Active	54	5.6	42.3	12.9	17.6	39.9	Activity [1]: Non-toxic; inhibition [2]: 50%; inhibition ([5]; concentration not given here): 30%; Activity [7]: inactive; Activity [8]: 70%; Activity [9]: inactive; Activity [10]: inactive; Activity [11]: inactive; Activity [12]: inactive; Activity [13]: Active; Activity [14]: Active; Activity [15]: inactive; Activity [23]: Active
C[n+]1ccc(-c2c3nc(c(-c4cc[n+](C)cc4)c4ccc([nH]4)c(-c4cc[n+](C)cc4)c4ccc([nH]4)c(-c4cc[n+](C)cc4)c4nc2C=C4)C=C3)cc1	–	–	–	inactive	Active	43.9	4.5	38	22.9	12.4	33.4	–
C[n+]1ccccc1-c1c2nc(c(-c3cccc[n+]3C)c3ccc([nH]3)c(-c3cccc[n+]3C)c3ccc([nH]3)c(-c3cccc[n+]3C)c3nc1C=C3)C=C2	inactive	inactive	inactive	–	–	–	–	–	–	–	–	inhibition [5]: inactive
O=C1c2ccc3c4ccc5c6c(ccc(c7ccc(c2c37)C(=O)N1CCN1CCCCC1)c64)C(=O)N(CCN1CCCCC1)C5=O	–	–	–	–	–	55.8	8.8	16.4	15	13.8	31.1	–
